Laboratory results reported in ChEMBL document CHEMBL2086326, “Biological activity evaluation and structure-activity relationships analysis of ferulic acid and caffeic acid derivatives for anticancer” (Bioorg Med Chem Lett, 2012).

Legend:
Format in all cases: functional, cell-based
[1] = Cytotoxicity against human M4E cells after 72 hrs by alamar blue assay
How it was run: (§1)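 Cells seeded at 800–1000 per well (20–25 cells/µL) and left overnight to attach. Compounds were diluted serially from 10 mM DMSO stocks and tested at 8 final concentrations, 50 to 0.39 µM, in triplicate for 72 h. Vehicle control was 0.5% DMSO. Alamar blue was added to 10% final and fluorescence read after 4 h (ex 530, em 560 nm). Viability was expressed as percent of vehicle, and IC50 taken as 50% kill versus control.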

[2] = test system: HOP-62; test: Cytotoxicity against human HOP62 cells after 72 hrs by alamar blue assay; settings: HOP-62, 72 h; how it was run: as §1
[3] = test system: Calu-1; test: Cytotoxicity against human Calu1 cells after 72 hrs by alamar blue assay; settings: Calu-1, 72 h; how it was run: as §1
[4] = test system: A549; test: Cytotoxicity against human A549 cells after 72 hrs by alamar blue assay; settings: A549, 72 h; how it was run: as §1
[5] = test system: NCI-H1792; test: Cytotoxicity against human NCI-H1792 cells after 72 hrs by alamar blue assay; settings: NCI-H1792, 72 h; how it was run: as §1
[6] = test system: NCI-H157; test: Cytotoxicity against human NCI-H157 cells after 72 hrs by alamar blue assay; settings: NCI-H157, 72 h; how it was run: as §1
[7] = test system: NCI-H460; test: Cytotoxicity against human H460 cells after 72 hrs by alamar blue assay; settings: NCI-H460, 72 h; how it was run: as §1
[8] = Cytotoxicity against human H266 cells after 72 hrs by alamar blue assay; settings: H266, 72 h; how it was run: as §1
[9] = test system: HeLa; test: Cytotoxicity against human HeLa cells after 72 hrs by alamar blue assay; how it was run: as §1
[10] = test system: NCI-H1299; test: Cytotoxicity against human NCI-H1299 cells after 72 hrs by alamar blue assay; settings: NCI-H1299, 72 h; how it was run: as §1
[11] = Cytotoxicity against human SKBR cells after 72 hrs by alamar blue assay; how it was run: as §1
[12] = Cytotoxicity against human 292G cells after 72 hrs by alamar blue assay; how it was run: as §1
[13] = test system: M14; test: Cytotoxicity against human M14 cells after 72 hrs by alamar blue assay; settings: M14, 72 h; how it was run: as §1
[14] = test system: LOX IMVI; test: Cytotoxicity against human LOXIMVI cells after 72 hrs by alamar blue assay; how it was run: as §1

| SMILES | IC50 [1] | IC50 [2] | IC50 [3] | IC50 [4] | IC50 [5] | IC50 [6] | IC50 [7] | IC50 [8] | IC50 [9] | IC50 [10] | IC50 [11] | IC50 [12] | IC50 [13] | IC50 [14] |
| --- | --- | --- | --- | --- | --- | --- | --- | --- | --- | --- | --- | --- | --- | --- |
| CCCOC(=O)/C=C/c1ccc(O)c(O)c1 | 12.4 µM | 7.81 µM | 17.7 µM | 4.39 µM | 22.1 µM | 7.16 µM | 7.01 µM | 34.4 µM | 1.51 µM | 5.85 µM | 3.87 µM | 7.58 µM | 13.5 µM | 7.5 µM |
| CCCCOC(=O)/C=C/c1ccc(O)c(O)c1 [BUTYL CAFFEATE] | 8.66 µM | 5.59 µM | 11.7 µM | 3.51 µM | 5.75 µM | 2.62 µM | 5.62 µM | 11.3 µM | 0.59 µM | 5.81 µM | 2.17 µM | 6.46 µM | 11.1 µM | 9.54 µM |
| COc1cc(/C=C/C(=O)Oc2ccc(OCc3c(-c4ccccc4)no[n+]3[O-])cc2)ccc1O | > 50 µM | 30.4 µM | 28.8 µM | 3.39 µM | 8.15 µM | 43.1 µM | 15.8 µM | > 50 µM | 12.1 µM | 28.5 µM | 11 µM | 31 µM | > 50 µM | > 50 µM |
| COc1cc(/C=C/C(=O)OCCCCCO[N+](=O)[O-])ccc1O | 21.8 µM | 12.5 µM | 26.3 µM | 6.39 µM | 13 µM | 13.4 µM | 12.3 µM | 21.2 µM | 13.4 µM | 20.8 µM | 8.06 µM | 24.9 µM | 24.5 µM | > 50 µM |
| COc1cc(/C=C/C(=O)Oc2cccc(OCc3c(-c4ccccc4)no[n+]3[O-])c2)ccc1O | 44.6 µM | > 50 µM | > 50 µM | 0.72 µM | > 50 µM | 24.7 µM | 11.6 µM | > 50 µM | > 50 µM | > 50 µM | 14.2 µM | > 50 µM | > 50 µM | 49.4 µM |
| CCCCCOC(=O)/C=C/c1ccc(O)c(O)c1 | 6.8 µM | 5.11 µM | 8.57 µM | 5.75 µM | 6.35 µM | 2.28 µM | 1.91 µM | 7.24 µM | 2.02 µM | 4.69 µM | 2.96 µM | 7.73 µM | 7.48 µM | 3.38 µM |
| O=C(/C=C/c1ccc(O)c(O)c1)OCc1c(-c2ccccc2)no[n+]1[O-] | 12.9 µM | 6.12 µM | 7.68 µM | 2.71 µM | 3.78 µM | > 50 µM | 2.54 µM | 14.2 µM | 1.23 µM | > 50 µM | 0.7 µM | 9.17 µM | 12.5 µM | 13.3 µM |
| CC(C)COC(=O)/C=C/c1ccc(O)c(O)c1 | 36.8 µM | > 50 µM | > 50 µM | 13.6 µM | > 50 µM | 8.55 µM | 16 µM | > 50 µM | 4.7 µM | 37.7 µM | 16.2 µM | 37.5 µM | > 50 µM | > 50 µM |
| COc1cc(/C=C/C(=O)OCCCCO[N+](=O)[O-])ccc1OCCCCO[N+](=O)[O-] | > 50 µM | > 50 µM | > 50 µM | > 50 µM | > 50 µM | > 50 µM | > 50 µM | > 50 µM | 0.74 µM | > 50 µM | > 50 µM | > 50 µM | > 50 µM | > 50 µM |
| CCCCOC(=O)/C=C/c1ccc(O)c(OC)c1 | 15 µM | 14.9 µM | 17.2 µM | 8.23 µM | 15 µM | 9.03 µM | 19.4 µM | 18.3 µM | 10.3 µM | 8.23 µM | 13.2 µM | 22.9 µM | 18.1 µM | 19.3 µM |
| COC(=O)/C=C/c1ccc(O)c(O)c1 [METHYLCAFFEATE] | 8.89 µM | 3.86 µM | 5.5 µM | 7.54 µM | 6.09 µM | 6.25 µM | 14.8 µM | > 50 µM | 3.77 µM | 3.53 µM | 5.15 µM | 3.11 µM | 8.86 µM | 21.8 µM |
| O=C(/C=C/c1ccc(OCCCO[N+](=O)[O-])c(O)c1)OCCCO[N+](=O)[O-] | 14.1 µM | 10 µM | 12.5 µM | 0.69 µM | 6.61 µM | 5.71 µM | 9.58 µM | > 50 µM | > 50 µM | > 50 µM | 4.81 µM | 4.98 µM | 8.96 µM | 6.94 µM |
| O=C(/C=C/c1ccc(OCCCCO[N+](=O)[O-])c(O)c1)OCCCCO[N+](=O)[O-] | > 50 µM | > 50 µM | > 50 µM | 0.41 µM | > 50 µM | > 50 µM | > 50 µM | > 50 µM | 3.93 µM | > 50 µM | 3.23 µM | > 50 µM | > 50 µM | > 50 µM |
| COc1cc(/C=C/C(=O)OCc2ccc(OCc3c(-c4ccccc4)no[n+]3[O-])cc2)ccc1O | > 50 µM | > 50 µM | > 50 µM | 17.2 µM | > 50 µM | > 50 µM | 44.2 µM | > 50 µM | > 50 µM | > 50 µM | 11.7 µM | > 50 µM | > 50 µM | > 50 µM |
| COc1cc(/C=C/C(=O)OCCCCOc2no[n+]([O-])c2S(=O)(=O)c2ccccc2)ccc1O | 0.84 µM | 0.41 µM | 0.41 µM | 0.4 µM | 0.42 µM | 0.42 µM | 0.45 µM | 0.4 µM | 0.46 µM | 0.42 µM | 0.42 µM | 1.93 µM | 0.4 µM | 0.44 µM |
| CCOC(=O)/C=C/c1ccc(O)c(OC)c1 [ETHYL FERULATE] | 33.4 µM | 26.8 µM | > 50 µM | 12.5 µM | 25.6 µM | 32.3 µM | 29.1 µM | 28.1 µM | 2.13 µM | 36.8 µM | 24.9 µM | 32 µM | > 50 µM | > 50 µM |
| COc1cc(/C=C/C(=O)OCCCO[N+](=O)[O-])ccc1O | 18.4 µM | 19.4 µM | > 50 µM | 13.2 µM | 28.5 µM | 20.5 µM | 29 µM | 44 µM | 6.7 µM | 28.3 µM | 17.2 µM | 39.4 µM | 42.6 µM | 29.5 µM |
| COc1cc(/C=C/C(=O)OCCCCCO[N+](=O)[O-])ccc1OCCCCCO[N+](=O)[O-] | > 50 µM | > 50 µM | > 50 µM | > 50 µM | > 50 µM | > 50 µM | > 50 µM | > 50 µM | > 50 µM | > 50 µM | > 50 µM | > 50 µM | > 50 µM | > 50 µM |
| COc1cc(/C=C/C(=O)OCCOCCOc2no[n+]([O-])c2S(=O)(=O)c2ccccc2)ccc1O | 1.12 µM | 0.48 µM | 0.45 µM | 0.41 µM | 1.07 µM | 0.44 µM | 0.43 µM | 0.42 µM | 0.43 µM | 0.49 µM | 0.41 µM | 2.88 µM | 0.41 µM | 0.42 µM |
| COC(=O)/C=C/c1ccc(O)c(OC)c1 | > 50 µM | > 50 µM | > 50 µM | > 50 µM | > 50 µM | > 50 µM | > 50 µM | > 50 µM | 5.55 µM | > 50 µM | > 50 µM | > 50 µM | > 50 µM | > 50 µM |
| O=C(/C=C/c1ccc(O)c(O)c1)OC/C=C/CO[N+](=O)[O-] | 4.31 µM | 4.65 µM | 0.42 µM | 0.4 µM | 0.41 µM | 1.36 µM | 2.9 µM | 10.3 µM | 0.4 µM | 0.41 µM | 0.41 µM | 7.95 µM | 1.49 µM | 0.43 µM |
| COc1cc(/C=C/C(=O)OCc2cccc(OCc3c(-c4ccccc4)no[n+]3[O-])c2)ccc1O | > 50 µM | > 50 µM | > 50 µM | > 50 µM | > 50 µM | > 50 µM | 29.4 µM | > 50 µM | 5.64 µM | > 50 µM | 4.18 µM | > 50 µM | > 50 µM | > 50 µM |
